# M4 PAM – CHRM4 positive allosteric modulation | P08173 | CHO-K1 hM4/Gqi5, Fluo-8 calcium fluorescence, ACh EC20; 0% = ACh EC20, 100% = maximal ACh | activation, % at 3 µM | actives 0.4% (n = 360,000);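 active = activation above its plate's cutoff, the mean activation of sample wells plus 3 SD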
# CHRM4 agonist – CHRM4 agonism in calcium assay. activation, % at 3 µM. AID 624127. CHO-K1 hM4/Gqi5, Fluo-8 calcium fluorescence; vehicle 0%, full acetylcholine response 100%. actives 0.14% (n = 360,000);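 active = activation above the run mean over all test wells plus 3 SD, cut at about 32% in these data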;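 also: peak over basal fluorescence ratio per well then scaled between controls; 0% = DMSO wells and 100% = acetylcholine at EC100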
# M5 ag – agonists of human muscarinic M5 receptor (CHRM5); P08912; CHO-K1 hM5 cells, Fluo-8 calcium fluorescence; 0% DMSO wells, 100% maximal acetylcholine response; activation, % at 3 µM; actives 0.19% (n = 360,000);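 active = activation above the run's mean over test compounds plus 3 SD, cut at about 23% in these data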;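 also: signal is peak over basal fluorescence ratio across the kinetic read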
# Target sequence (P08912 whole entry, looked up): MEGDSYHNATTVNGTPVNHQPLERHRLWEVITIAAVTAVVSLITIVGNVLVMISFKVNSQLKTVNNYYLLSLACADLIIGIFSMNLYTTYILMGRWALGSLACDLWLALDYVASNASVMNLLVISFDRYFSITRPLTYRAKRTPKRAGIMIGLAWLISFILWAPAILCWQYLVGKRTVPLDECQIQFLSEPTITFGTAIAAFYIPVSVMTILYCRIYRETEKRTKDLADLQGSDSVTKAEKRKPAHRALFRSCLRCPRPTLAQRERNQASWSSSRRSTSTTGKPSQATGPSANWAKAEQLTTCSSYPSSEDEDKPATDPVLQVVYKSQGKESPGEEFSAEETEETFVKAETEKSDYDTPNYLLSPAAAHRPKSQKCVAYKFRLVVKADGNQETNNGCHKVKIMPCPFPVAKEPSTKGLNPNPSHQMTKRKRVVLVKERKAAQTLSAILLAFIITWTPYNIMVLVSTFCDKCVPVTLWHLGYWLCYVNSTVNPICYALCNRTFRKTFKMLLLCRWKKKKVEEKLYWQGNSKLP
# M4 antag – antagonists of human muscarinic M4 receptor (CHRM4); AID 624125; actives 0.73% (n = 360,000); CHO-hM4 cells, ACh EC80, Fluo-8 calcium fluorescence; inhibition, % at 3 µM; P08173;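 active = inhibition above its plate's cutoff, the mean inhibition of sample wells plus 3 SD, cut at about 27% in these data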;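 also: 0% = acetylcholine EC80 with DMSO and 100% = DMSO without agonist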
# CHRM5 antagonist – CHRM5 antagonism in calcium assay. P08912. CHO-hM5 cells, Fluo-8 calcium fluorescence, ACh EC80. inhibition, % at 3 µM. actives 0.59% (n = 360,000);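 active = inhibition above a per-plate cutoff, the mean of that plate's test compounds plus 3 SD, cut at about 27% in these data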;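 also: 0% = acetylcholine EC80 with DMSO and 100% = DMSO without agonist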
# M5 PAM – positive allosteric modulators of human muscarinic M5 receptor. CHO-K1 hM5, Fluo-8 calcium, ACh EC20 PAM; 0% = ACh EC20, 100% = ACh EC100. activation, % at 3 µM. actives 0.3% (n = 360,000). AID 624038;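 active = activation above the run cutoff, the mean activation of all test compounds plus 3 SD, cut at about 18% in these data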
#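 System: CHO-K1 hM5 cells. Reagent: acetylcholine, EC20 level. Compound dosing: single dose, 3 µM nominal final test concentration. Timing: Post-acetylcholine fluorescence recording 140 s. Detection: Fluo-8 calcium fluorescence. Read-out: % activation, ACh-normalized. Benchmarks: ACh EC20 and EC100 wells. Repeats: singlicate, one well per test compound.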
# * hit, by the source's call; + = active, no number. Hits are enriched below; roughly 1.9% of the tested compounds scored in any of these assays.
SMILES,M4 PAM,CHRM4 agonist,M5 ag,M4 antag,CHRM5 antagonist,M5 PAM
CO[C@@]1(NC(=O)C2SC(=C(C(N)=O)C(=O)O)S2)C(=O)N2C(C(=O)O)=C(CSc3nnnn3C)CS[C@@H]21 (some centres undefined),-7,1,1,43*,-1,-1
COC(=O)c1ccc(CN2CCN(C3CCCC3)C(CCO)C2)cc1 (centres undefined),-21,1,-10,77*,-2,-8
CCOc1ccc(/C=C2\SC(=S)NC2=O)cc1OC,-2,3,1,-2,-5,-1
CC1(C)NC(=O)N(CC(O)COc2ccccc2C(=O)Nc2ccccc2)C1=O (centres undefined),-2,11,1,2,12,-14
COc1cccc2c1C(=O)c1c(O)c3c(c(O)c1C2=O)CC(O)(C(=O)CO)CC3OC1CC(N(C)C)C(O)C(C)O1 (centres undefined),-3,13,55*,7,35*,-32
CC1(C(=O)NS(=O)(=O)c2ccc(C#N)cc2)CCN1C(=O)C1(c2ccccc2)CCCC1 (centres undefined),18*,2,-1,-15,-3,1
O=C(NCc1ccccn1)c1ccc(-c2ccccc2)cc1,1,2,2,-6,-26,2
COc1cccc(N2C(=NC(=O)C3CCCO3)SC3CS(=O)(=O)CC32)c1 (centres undefined),8,-1,-2,-6,-6,4
CCN1CCN(CC(=O)N2c3ccccc3CC2C)CC1 (centres undefined),2,0,-2,3,-9,6
C/C(=N\Nc1nc2ccccc2s1)c1cccs1,0,-1,-1,-6,-4,3
C=C[C@@H]1c2cccc(C)c2N(S(=O)(=O)c2ccc(C)cc2)[C@H](c2ccc(OC(C)=O)cc2)C1(C#N)C#N,-2,2,-4,8,11,1
CC(=O)Nc1ccc(CN2CCCN(C)CC2)cc1,0,2,-6,1,30*,-16
C=C(C)COc1ccc(-c2[nH]ncc2Oc2ccc(OC)cc2)c(O)c1,-32,-1,-4,41*,7,-6
Cc1nc2sc(C(=O)c3ccccc3)c(N)c2c(C)c1C,13,69*,0,67*,-4,-2
CC(=O)c1ccc(NC(=S)NC(C)c2ccc(Cl)cc2Cl)cc1 (centres undefined),-8,24,14,14,29*,-15
O=C(NCc1ccc2c(c1)OCO2)c1nc(S(=O)(=O)Cc2ccccc2F)ncc1Cl,-10,9,-4,38*,16,-3
OC(CNCC#Cc1ccccc1)c1ccccc1 (centres undefined),0,1,-1,-8,5,0
O=C(NCC1CC1)[C@]1(C(F)(F)F)C[C@H](CCC2CCCCC2)CCCO1,12,2,-2,-3,11,0
Cc1ccc(C(=O)OCN2C(=O)c3ccccc3C2=O)o1,22*,0,2,-2,-1,-4
COc1ccccc1NC(=O)c1ccc(NC(=O)COC(=O)C2(C)CC2(Cl)Cl)cc1 (centres undefined),-15,16,2,8,29*,-19
CC(C)N(C(=O)CSc1nc2c([nH]1)c(=O)n(C)c(=O)n2C)c1ccccc1,17*,1,1,-16,-1,1
COc1cccc(CNC(=O)CCCn2ncn3c(cc4occc43)c2=O)c1,-2,1,-1,0,12,-9
Nc1ccc(S(=O)(=O)NN=Cc2ccccc2[N+](=O)[O-])cc1,0,0,0,3,13,4
COc1ccccc1NC(=O)c1cc(S(=O)(=O)N2CCCCCC2)ccc1F,30*,34*,1,-9,15,24*
O=C(NN=C1CCCC1)c1ccc(Br)cc1,7,2,-2,-6,6,3
SMILES,M4 PAM,CHRM4 agonist,M5 ag,M4 antag,CHRM5 antagonist,M5 PAM
COc1ccc(-c2noc(CN3CCCCC3c3nccn3C)n2)cc1 (centres undefined),-18,0,-16,10,12,-13
CCCCCn1c(CNC(=O)CCC)nc2ccccc21,8,1,-1,-8,-2,-4
CC1Oc2ccccc2N(CC(=O)N2CCCCC2)C1=O (centres undefined),17*,2,-3,-24,4,-2
COc1cccc(CN2CCC2(C)C(=O)Nc2ccc(Cl)c(Cl)c2)c1F (centres undefined),-4,-1,-2,-21,8,-8
CCOC(=O)CCCCCCCCC(=O)Nc1ccc(-n2[nH]c(=O)cc2C)cc1,2,8,24*,-17,-1,-11
O=C1c2ccccc2C(=O)c2cc(N3CCCCC3)ccc21,3,11,72*,2,34*,-13

# Compound activity: PubChem, The Scripps Research Institute Molecular Screening Center
